Assay results pooled from the literature.
Protocols differ between the studies behind these lines.
Sample: plasma

COc1cc(-c2cc(C(C)=O)n3ccccc23)c(OC)cc1Cn1ccnc1 gave a half-life of 43.2 min (male Sprague-Dawley rat; oral; 5 mg/kg).
C1=C/COCc2cc(ccc2OCCN2CCCC2)Nc2nccc(n2)-c2cccc(c2)COC/1 has a half-life of 727 min (male Sprague-Dawley rat; oral; 36 mg/kg).
With C=CC(=O)N1CCC[C@@H](n2nc(-c3ccc(Oc4ccccc4)cc3)c3c(N)ncnc32)C1 the half-life was 150 min (male Wistar rat; oral; 40 mg/kg).
The half-life of COCC(=O)N1CCC[C@H](C(=O)NCc2nc(-c3ccccc3)cs2)C1 is reported as 360 min (male Sprague-Dawley rat; intravenous; 1 mg/kg).
CCN(CC)Cc1ccc2cc(COC(=O)Nc3ccc(C(=O)NO)cc3)ccc2c1 gave a half-life of 1180 min (male Sprague-Dawley rat; oral; 10 mg/kg).
For C[C@]1(O)CCCN(c2nc(Nc3ccc(S(=O)(=O)N[C@H]4CC[C@H](CN5CCN(c6ccc(C7CCC(=O)NC7=O)cc6F)CC5)CC4)cc3F)ncc2C(F)(F)F)C1 (some centres unmarked), the half-life was 222 min (rat; intravenous; 2 mg/kg).
The half-life of NCCOCC(=O)N1CCC[C@H](C(=O)NCc2nc(-c3ccc(C(F)(F)F)cc3)cs2)C1 is reported as 264 min (male Sprague-Dawley rat; intravenous; 1 mg/kg).
COc1cc(C2C3=C(COC3=O)N(CCO)c3cc4c(cc32)CCC4)cc(OC)c1OC (centres unmarked) has a half-life of 517 min (female Sprague-Dawley rat; intraperitoneal; 50 mg/kg).
CCCc1nc2c(C)cc(-c3nc4ccccc4n3C)cc2n1Cc1ccc(-c2ccccc2C(=O)O)cc1 gave a half-life of 410 min (male Sprague-Dawley rat; oral; 8 mg/kg; single dose).
With [2H]c1cc(C)c(NC(=O)c2cnc(Nc3cc(N4CCCCC4)nc(C)n3)s2)c(Cl)c1 the half-life was 102 min (male Sprague-Dawley rat; intravenous; 1 mg/kg).
C[C@]1(O)CCCN(c2nc(Nc3ccc(S(=O)(=O)N[C@@H]4CCN(CC5CCN(c6ccc(C7CCC(=O)NC7=O)cc6F)CC5)C[C@H]4F)cc3F)ncc2C(F)(F)F)C1 (some centres unmarked) gave a half-life of 306 min (rat; intravenous; 2 mg/kg).
CC(=O)c1c(C)c2cnc(Nc3ccc(N4CCNCC4)cn3)nc2n(C2CCCC2)c1=O gave a half-life of 126 min (male Sprague-Dawley rat; intravenous; 5 mg/kg).
The half-life of CC(C)(N)COCC(=O)N1CCC[C@H](C(=O)NCc2nc(-c3ccc(C(F)(F)F)cc3)cs2)C1 is reported as 438 min (male Sprague-Dawley rat; oral; 3 mg/kg).
With C[C@H]1CN(c2ccc(C3CCC(=O)NC3=O)cc2F)CCN1CC12CCC(NS(=O)(=O)c3ccc(Nc4ncc(C(F)(F)F)c(N5CCC[C@](C)(O)C5)n4)c(F)c3)(CC1)CO2 (some centres unmarked) the half-life was 204 min (rat; intravenous; 2 mg/kg).
For O=C1CCC(N2Cc3cc(C4CCN(Cc5ccccc5)CC4)ccc3C2=O)C(=O)N1 (centres unmarked), the half-life was 78.6 min (male Sprague-Dawley rat; oral; 3 mg/kg).
The half-life of [2H]C([2H])([2H])NC(=O)c1cc(Oc2ccc(NC(=O)Nc3ccc(Cl)c(C(F)(F)F)c3)cc2)ccn1 is reported as 1390 min (rat; oral; 40 mg/kg; single dose).
For CNS(=O)(=O)c1ccc(Nc2ncc(C(F)(F)F)c(N3CCC[C@](C)(O)C3)n2)c(C)c1, the half-life was 48 min (rat; intravenous; 2 mg/kg).
For CCOCC(=O)N1CCC[C@H](C(=O)NCc2nc(-c3ccc(C)nc3)cs2)C1, the half-life was 114 min (male Sprague-Dawley rat; oral; 3 mg/kg).
With COc1nc(-c2cccc(-c3ccccc3)c2C)ccc1CNCCNC(=O)CCCCCCCCCCC(=O)N1CCN(CCNC(=O)c2cc3c(=O)n4cccc(C)c4nc3n(CCc3cccs3)c2=N)CC1 the half-life was 348 min (male Sprague-Dawley rat; intravenous; 2 mg/kg).
Cc1cc(S(=O)(=O)NC2CC(N3CCN(CC4CCN(c5cccc6c5n(C)c(=O)n6C5CCC(=O)NC5=O)CC4)CC3)C2)ccc1Nc1ncc(C(F)(F)F)c(N2CCC[C@](C)(O)C2)n1 (some centres unmarked) has a half-life of 306 min (rat; intravenous; 2 mg/kg).
COCC(=O)N1CCC[C@H](C(=O)NCc2nc(-c3ccc(C#N)cc3)cs2)C1 gave a half-life of 90 min (male Sprague-Dawley rat; intravenous; 1 mg/kg).
For Cc1cc2c(C(N)=O)cccc2n1-c1nc2c(c(NCc3ccccc3)n1)CCCN2, the half-life was 72 min (male Sprague-Dawley rat; oral; 10 mg/kg; single dose).
For CCCCC(=O)Nc1ccc(-c2ccc3ncn(CCC)c(=O)c3c2)cn1, the half-life was 65.3 min (male rat; oral; 10 mg/kg).
C[C@H]1Oc2cc(cnc2N)-c2c(nn(C)c2C#N)CN(C)C(=O)c2ccc(F)cc21 has a half-life of 529 min (male Sprague-Dawley rat; oral; 10 mg/kg; single dose).
Cc1cc(S(=O)(=O)N[C@H]2CC[C@H](CN3CCN(c4ccc(C5CCC(=O)NC5=O)c(Cl)c4)CC3)CC2)ccc1Nc1ncc(C(F)(F)F)c(N2CCC[C@](C)(O)C2)n1 (some centres unmarked) gave a half-life of 174 min (rat; intravenous; 2 mg/kg).
CCOCC(=O)N1CCC[C@H](C(=O)NCc2nc(-c3ccc(C#N)nc3)cs2)C1 has a half-life of 108 min (male Sprague-Dawley rat; intravenous; 1 mg/kg).
CC[C@@H]([C@H](C)O)n1ncn(-c2ccc(N3CCN(c4ccc(OC[C@@H]5CO[C@@](Cn6cncn6)(c6ccc(F)cc6F)C5)cc4)CC3)cc2)c1=O gave a half-life of 944 min (Sprague-Dawley rat; oral; 40 mg/kg).
The half-life of Cc1nc(Nc2ncc(C(=O)Nc3c(C)cccc3Cl)s2)cc(N2CC[C@@H](N)C2)n1 is reported as 168 min (male Sprague-Dawley rat; intravenous; 1 mg/kg).
Cc1cc(S(=O)(=O)NC2CC(N3CCN(CC4CCN(c5ccc(NC6CCC(=O)NC6=O)cc5C)CC4)CC3)C2)ccc1Nc1ncc(C(F)(F)F)c(N2CCC[C@](C)(O)C2)n1 (some centres unmarked) has a half-life of 318 min (rat; intravenous; 2 mg/kg).
CONC(=O)c1cccc2c1cc(C)n2-c1nc2c(c(NCc3ccccc3)n1)CCCN2 has a half-life of 69 min (male Sprague-Dawley rat; oral; 10 mg/kg; single dose).
For C[C@H]1CN(CC2CCN(c3ccc(C4CCC(=O)NC4=O)cc3F)CC2)CC[C@H]1NS(=O)(=O)c1ccc(Nc2ncc(C(F)(F)F)c(N3CCC[C@](C)(O)C3)n2)c(F)c1 (some centres unmarked), the half-life was 276 min (rat; intravenous; 2 mg/kg).
CCONC(=O)N1CCC[C@H](C(=O)NCc2nc(-c3ccc(C#N)cc3)cs2)C1 has a half-life of 840 min (male Sprague-Dawley rat; oral; 3 mg/kg).
